In paper PMC5241585 (International Journal for Parasitology: Drugs and Drug …, 2016):
Where two headings read alike, the source gives them in different places. Marks after values point to notes of the source that are not given here.

Assays:
[1] = cited from earlier work
P. berghei QIMR = assay: In vivo anti-Plasmodium efficacy in infected BALB/c mice; conditions: for peripheral blood parasitemia compared to vehicle-only control mice: 25 mg/kg oral gavage twice daily for four days; for days after infection with significant reduction in parasitemia (P < 0.05): 25 mg/kg orally twice daily for four days
How it was run: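 Female BALB/c mice, 6–8 weeks old, six per group, infected i.p. with […] P. berghei QIMR-infected erythrocytes from a passage mouse. Oral gavage of 25 mg/kg test compound in DMSO/PBS (100 μL) twice daily for four days, starting 2 h p.i. with 4 h between doses. Chloroquine 10 mg/kg oral twice daily for three days. Giemsa thin smears read daily from day 4 (>800 erythrocytes per mouse).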

[2] = female BALB/c nude mice, oral 50 mg/kg; ref Yeo et al., 2007; cited from earlier work
P. falciparum 3D7 = P. falciparum 3D7 3H-hypoxanthine incorporation growth inhibition assay; type: cell-based; conditions: Plasmodium falciparum, 3D7, 48 h, read-out: P. falciparum 3D7 IC50
[3] = test system: free L. donovani promastigotes; assay: Resazurin reduction assay, L. donovani promastigotes; type: cell-based, Leishmania donovani; conditions: for inhibition at 20 µM: Leishmania donovani, read-out: inhibition of free L. donovani promastigotes
[4] = test system: human Neonatal Foreskin Fibroblast (NFF) cells; conditions: read-out: NFF IC50; previously published; ref Engel et al., 2015; cited from earlier work
P. knowlesi A1H.1 = P. knowlesi A1H.1 3H-hypoxanthine incorporation growth inhibition assay; type: cell-based; conditions: Plasmodium knowlesi, 48 h, read-out: P. knowlesi A1H.1 IC50
[5] = test system: Human Embryonic Kidney (HEK 293) cells; conditions: read-out: HEK 293 IC50; previously published; ref Engel et al., 2015; cited from earlier work
S. mansoni adult worms = assay: Adult worm pair stability and egg laying in culture; type: cell-based, Schistosoma mansoni
How it was run: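 S. mansoni adult worm pairs kept in culture with test compound at 10 μM. Pairing and egg laying expressed as mean % of DMSO control (set to 100%). Praziquantel (10 μM) served as control. Run in triplicate on two separate occasions.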

Plasmodium parasites = assay: Ratios derived from Table 1 IC50 values; type: cell-based
[6] = Oral pharmacokinetics in humans; type: in vivo
[7] = Oral pharmacokinetics in mice; conditions: mice dosed orally with 50 mg/kg; ref Yeo et al., 2007
[8] = humans, 200–600 mg oral vorinostat, ref Kavanaugh et al., 2010
[9] = humans, 15–80 mg oral panobinostat, ref Prince et al., 2009

Which “AUC0−∞” value [1, 8] does the source give for `O=C(CCCCCCC(=O)Nc1ccccc1)NO` [Vorinostat] here?
Its value is 1698 ng⋅h/mL.

What about the Cmax [1, 8] of the same compound?
Its Cmax is 658 ng/mL.

What about the “peripheral blood parasitemia compared to vehicle-only control mice” value (P. berghei QIMR) of the same compound?
Its value is “significant reduction”.

And the “days after infection with significant reduction in parasitemia (P < 0.05)” value (P. berghei QIMR)?
The value was 4 to 7 days.

And the “AUC0−∞” value [2]?
Its value is 619 ng⋅h/mL.

With `O=C(/C=C/c1cccc(S(=O)(=O)Nc2ccccc2)c1)NO` [Belinostat] as the compound, how does the IC50 (P. falciparum 3D7) read?
Its IC50 is 170 nM.

And the inhibition at 20 µM [3]?
Its inhibition at 20 µM is 20 to 35%.

And the IC50 [4]?
The IC50 was 2370 nM.

And the IC50 (P. knowlesi A1H.1)?
Its IC50 is 190 nM.

What about the IC50 [5] of the same compound?
The IC50 was 1420 nM.

With `CCN(CC)CCCC(C)Nc1ccnc2cc(Cl)ccc12` (stereo not drawn) [Chloroquine] as the compound, how does the peripheral blood parasitemia (P. berghei QIMR; 10 mg/kg orally twice daily beginning 2 h p.i., data not shown) read?
Its peripheral blood parasitemia is “did not develop detectable peripheral blood parasitemia”.

What about the IC50 (P. falciparum 3D7) of the same compound?
Its IC50 is 10 nM.

What about the IC50 [4] of the same compound?
Its IC50 is 48900 nM.

What about the IC50 (P. knowlesi A1H.1) of the same compound?
Its IC50 is 10 nM.

Which results are given for `O=C(C1CCCCC1)N1CC(=O)N2CCc3ccccc3C2C1` (stereo not drawn) [praziquantel]?
effect on adult worms (S. mansoni adult worms; 10 μM): induced the death of adult worms; viability at 10 µM (S. mansoni adult worms; Schistosoma mansoni, read-out: adult worm viability): 10%

What does the source list for `C/C=C1\NC(=O)[C@H]2CSSCC/C=C/[C@H](CC(=O)N[C@H](C(C)C)C(=O)N2)OC(=O)[C@H](C(C)C)NC1=O` [Romidepsin]?
IC50 (P. falciparum 3D7): 140 nM; inhibition of adult worm pairing (S. mansoni adult worms; 10 μM): completely inhibited; inhibition of egg production (S. mansoni adult worms; 10 μM): completely inhibited; inhibition of free L. donovani promastigotes ([3]; 20 μM): no growth inhibition; IC50 [4]: 1 nM; IC50 (P. knowlesi A1H.1): 210 nM; IC50 [5]: < 5 nM; selectivity for the parasite over NFF or HEK 293 cells (Plasmodium parasites; P. knowlesi vs human cells, in abstract): not selective

Which “adverse effects in humans” value ([1]; 20 mg oral dose, ref FARYDAK product sheet (Novartis)) does the source give for `Cc1[nH]c2ccccc2c1CCNCc1ccc(/C=C/C(=O)NO)cc1` [Panobinostat] here?
The value was “adverse effects are commonly reported”.

And the “AUC0−∞” value [1, 9]?
Its value is 183–373 ng⋅h/mL.

And the Cmax [1, 9]?
The Cmax was 23 to 71 ng/mL.

What about the t1/2 [1, 9] of the same compound?
Its t1/2 is 16–30 ^d h.

What about the “mean Cmax” value ([1]; humans, single oral dose 20 mg, ref European Medicines Agency, 2015) of the same compound?
Its value is 24.3 (±12) ng/mL.

And the “peripheral blood parasitemia compared to vehicle-only control mice” value (P. berghei QIMR)?
The value was “significant reduction”.

And the “reduction in mean peripheral parasitemia compared to vehicle-only control” value (P. berghei QIMR; 25 mg/kg oral gavage twice daily, days 4-10)?
The value was 2–3 fold.

What about the “survival compared to vehicle control group” value (P. berghei QIMR; 25 mg/kg oral gavage twice daily, p = 0.0013) of the same compound?
The value was “significantly improved”.

And the “days after infection with significant reduction in parasitemia (P < 0.05)” value (P. berghei QIMR)?
The value was 4 to 10 days.

What about the IC50 (P. falciparum 3D7) of the same compound?
The IC50 was 4 nM.

And the inhibition at 10 µM (S. mansoni adult worms; Schistosoma mansoni, read-out: inhibition of adult worm pairing)?
The inhibition at 10 µM was 30 to 40%.

And the inhibition at 10 µM (S. mansoni adult worms; Schistosoma mansoni, read-out: inhibition of egg production)?
The inhibition at 10 µM was ~50%.

What about the inhibition at 20 µM [3] of the same compound?
The inhibition at 20 µM was 20 to 35%.

And the IC50 [4]?
Its IC50 is 70 nM.

And the “half-life in humans compared to mice” value ([6]; from Table 2 values)?
Its value is 6–10 fold.

What about the “oral bioavailability (F%) in humans compared to mice” value ([6]; from Table 2 values) of the same compound?
The value was “approximately five”.

And the Cmax ([6]; human, in vivo, po, 20 mg)?
The Cmax was ~70 nM.

What about the IC50 (P. knowlesi A1H.1) of the same compound?
The IC50 was 9 nM.

And the “half-life longer than vorinostat” value [7]?
The value was > 2 fold.

What about the IC50 [5] of the same compound?
Its IC50 is 180 nM.

What about the “greater inhibitory potency against Plasmodium parasites in vitro than vorinostat” value (Plasmodium parasites; from Table 1 IC50 values) of the same compound?
The value was 40–60 fold.
